TRPC4 act = opens the mouse TRPC4 cation channel; Q9QUQ5; HEK293 TRPC4beta/mu-opioid, Fluo4 calcium fluorescence; stronger effect = higher value; B-score at 10 µM; 310,000 tested, 0.49% active; AID 2237;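 active = B-score above 5 SD of library B-scores, and initial fluorescence ratio not above library mean plus 5 SD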;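 note: positive B-score marks a calcium rise read as TRPC4 activation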
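System – HEK293 cells stably co-expressing mouse TRPC4beta and mu-opioid receptor · Signal – Fluo4 calcium-sensitive dye fluorescence, kinetic, 1 Hz baseline · Benchmarks – buffer (low) and maximal DAMGO (high) · Read-out – B score of integrated fluorescence ratio per well · Incubation – dye loading 45 min room temperature, 110 s kinetic read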
TRPC6 act = activators of mouse TRPC6 channel. B-score at 10 µM. Q61143. HEK293-TRPC6 membrane potential dye fluorescence; stronger effect = higher value. 310,000 tested, 0.13% active;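 active = B-score of the integrated fluorescence ratio above library mean plus 3 SD, and starting fluorescence ratio within library mean plus 5 SD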;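 note: higher score means more depolarization so channel activation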
DNA FID counter = counter-screen for HCV NS3 helicase inhibitors: DNA intercalator displacement; DNA fluorescent intercalator displacement, fluorescence; inhibition, % at 7.9 µM; 290,000 tested, 0.17% active; in the data active = inhibition above about 37%;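 note: higher means more ethidium bromide displaced from hairpin DNA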
TRPC6 inhibitor = mouse TRPC6 channel inhibition | Q61143 | 310,000 tested, 1.1% active | HEK293-TRPC6, membrane potential dye, ACh-evoked depolarization; stronger effect = lower value | B-score at 10 µM;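 active = B-score under library mean minus 3 SD, initial fluorescence not abnormally high, positive integrated signal ratio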;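 note: B-score derived from integrated fluorescence ratio over the kinetic read; more negative B-score means stronger inhibition of depolarization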
TRPC4 block = inhibitors of mouse TRPC4 channel. HEK293 TRPC4beta/mu-opioid, DAMGO-evoked Fluo4 calcium flux; stronger effect = lower value. B-score at 10 µM. 300,000 tested, 0.39% active. AID 2247;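 active = B-score over 3 SD under the library average, no early fluorescence shift, positive overall ratio signal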
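Assay system: Stable TRPC4beta/mu-opioid receptor HEK293 cells | Reagent: DAMGO in two steps, submaximal then maximal | Compound dosing: Single concentration per test compound | Signal: Fluo4 Ca2+ flux fluorescence | Evaluation: Per-well B score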
TRPC4 PAM = allosterically enhances the mouse TRPC4 cation channel | B-score at 10 µM | HEK293 TRPC4beta/mu-opioid, DAMGO EC20, Fluo-4 Ca2+ flux; stronger effect = higher value | 310,000 tested, 0.42% active;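 active = B-score of calcium response area above 5 SD of library B-scores, with initial fluorescence ratio within 5 SD of library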
TRPC4 sel inh 2 = mouse TRPC4 off-target activity of TRPC6 inhibitors, second screen; HEK293 TRPC4/MOR, membrane potential dye fluorescence; channel activated by saturating DAMGO dose; inhibition, % at 10 µM; 920 tested, 42% active; shares compounds with TRPC6 inhibitor;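 active = compounds whose fluorescence signal differed from control wells by over 3 SD, either direction, in both duplicate plates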
TRPC4 spec = selectivity of TRPC6 inhibitors: effect on mouse TRPC4. 920 tested, 61% active. activity change, negative = inhibition, % at 10 µM. shares compounds with TRPC6 inhibitor. HEK293 TRPC4/mu-opioid, membrane potential fluorescence;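 active = rise or fall in signal beyond 3 SD of buffer-only wells in both replicate plates, either sign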;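 note: integrated kinetic ratio of fluorescence range over baseline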
HEK293 MPD ctr 2-1 = second check of TRPC6 inhibitor effects in parental HEK293 cells; signal change vs control, % at 10 µM; 920 tested, 31% active; shares compounds with TRPC6 inhibitor; parental HEK293 membrane potential dye fluorescence; maximal acetylcholine challenge after compound addition; AID 2779;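 active = membrane potential signal moving either way by over 3 SD of the maximum-effect control, in both duplicate plates, meaning non-specific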
HEK293 MPD ctr-1 = counter-screen for TRPC6 inhibitors: effect in parental HEK293 cells; shares compounds with TRPC6 inhibitor; parental HEK293 membrane potential dye fluorescence; membrane potential signal change, % at 10 µM; 920 tested, 60% active;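 active = membrane potential signal shifting up or down by more than 3 SD of buffer-only wells, on both duplicate plates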
HEK293 MPD ctr-2 = parental HEK293 nonspecific activity of TRPC6 modulators; 2,400 tested, 51% active; shares compounds with TRPC6 inhibitor; membrane potential dye fluorescence; membrane potential signal change, % at 10 µM;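 active = membrane potential signal moves up or down beyond 5 SD from buffer-only wells, on both duplicate plates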
HEK293 MPD ctr 2-2 = second counter-screen for TRPC6 modulators: effect in parental HEK293 cells | shares compounds with TRPC6 inhibitor | membrane potential dye fluorescence; after compound, maximal acetylcholine stimulation | 2,400 tested, 14% active | AID 488926 | inhibition, % at 10 µM;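 active = membrane potential signal drops by more than 5 SD from the mean control signal, in both duplicate plates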
TRPC4/MOR mod = selectivity of TRPC6 modulators against mouse TRPC4. 2,400 tested, 69% active. AID 488927. shares compounds with TRPC6 inhibitor. HEK293 TRPC4/mu-opioid, membrane potential fluorescence. percent change from control (negative = decrease, positive = increase), % at 10 µM;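 active = membrane potential signal moved up or down beyond 5 SD of buffer control wells, in both duplicate plates, actives on both sides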
TRPC4/MOR inh 2 = mouse TRPC4 off-target activity of TRPC6 modulators, second screen. 2,400 tested, 55% active. HEK293 TRPC4/mu-opioid, membrane potential dye fluorescence; stimulated with maximal-effect DAMGO. shares compounds with TRPC6 inhibitor. inhibition, % at 10 µM;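 active = drop in membrane potential signal beyond 5 SD of the control wells in both duplicate plates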;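 note: TRPC4 counter screen for TRPC6 hits run under conditions tuned for TRPC6 not TRPC4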
TRPC6 block conf = confirmation of mouse TRPC6 inhibitors | 3,300 tested, 43% active | HEK293-TRPC6, membrane potential dye, ACh-evoked depolarization | inhibition, % at 10 µM | shares compounds with TRPC6 inhibitor | AID 488960;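 active = fluorescence ratio falls more than 5 SD below the full-stimulation control mean, in both duplicate runs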;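 note: integrated fluorescence ratio of peak minus minimum over baseline after agonist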
TRPC6 act conf = confirmation of mouse TRPC6 activators; activation, % at 10 µM; 2,800 tested, 11% active; HEK293-TRPC6 membrane potential dye fluorescence, FDSS; shares compounds with TRPC6 inhibitor; AID 488961;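 active = ratio signal rise beyond 5 SD above unstimulated control wells' mean, seen in both duplicate runs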
Hits are given with their value; n = inactive; x = no result shown. In the library only some 2.3% were active in any assay of this set; here they are far more common.

SMILES | TRPC4 act | TRPC6 act | DNA FID counter | TRPC6 inhibitor | TRPC4 block | TRPC4 PAM | HEK293 MPD ctr-2 | HEK293 MPD ctr 2-2 | TRPC4/MOR mod | TRPC4/MOR inh 2 | TRPC6 block conf | TRPC6 act conf | others
O=C(N/N=C/c1ccccc1OC(F)F)NC1CCCCC1 | n | n | n | n | n | n | x | x | x | x | x | x
CN(C)c1cc(C(F)(F)F)nc(-c2ccccn2)n1 | n | n | n | n | n | n | x | x | x | x | x | x
Cc1ccc(C(=O)NNS(=O)(=O)c2ccc(F)cc2)cc1 | n | n | n | n | n | n | x | x | x | x | x | x
O=C(NCCCn1ccnc1)c1cc2cc([N+](=O)[O-])ccc2oc1=O | n | n | n | -5 | n | n | -83% | n | -15% | n | n | n
O=[N+]([O-])c1ccccc1S(=O)(=O)N1CCCC(C(F)(F)F)C1 (configuration not stated) | n | n | n | -5.1 | n | n | n | n | n | n | n | n
COc1cc(C(Nc2ccccn2)c2c(NC(=O)c3ccco3)sc(C)c2C)cc(OC)c1OC (configuration not stated) | n | n | n | n | n | n | x | x | x | x | x | x
COc1ccc(NC(=O)C(=O)NCC2CCCN2S(=O)(=O)c2cccs2)cc1 (configuration not stated) | n | n | x | n | n | n | x | x | x | x | x | x
CCOC(=O)C1(Cc2ccccc2)CCCN(Cc2cnn(CC)c2)C1 (configuration not stated) | n | n | n | n | n | n | x | x | x | x | x | x
N#Cc1ccc(-c2cn(-c3ccccc3)c3[n+]2CCCS3)cc1 | n | n | n | -6 | n | n | -214% | n | -35% | 38% | n | n
Cc1ccc(SCC(=O)Nc2ccc(N3CCN(C)CC3)c(F)c2)c(C)c1 | n | n | 39 | -7.1 | n | n | x | x | x | x | n | n | TRPC4 sel inh 2=72%;TRPC4 spec=-9.4%;HEK293 MPD ctr 2-1=n;HEK293 MPD ctr-1=n
Cc1cc2nc3c(=O)[nH]c(=S)[nH]c3nc2cc1NC(=O)C(F)(F)F | n | n | n | n | n | n | x | x | x | x | x | x
CC(C)Oc1cccc(C(=O)C2CCCN(Cc3cccn3-c3ccccn3)C2)c1 (configuration not stated) | n | n | n | n | n | n | x | x | x | x | x | x
COC(=O)/C=C1/SC(=NC(=O)c2ccc(Cl)cc2)NC1=O | n | 14 | x | n | n | n | 134% | n | 20% | n | n | 56%
O=C(Nc1nccs1)c1ccc(-c2ccc(F)c(Cl)c2)o1 | n | n | n | n | n | n | x | x | x | x | x | x
CCOC(=O)c1c(C)n(-c2ccc(C)cc2)c2ccc(O)c(CN(C)C)c12 | n | n | n | -5.7 | n | n | -96% | n | -18% | 62% | 51% | n
COc1cc(/C=C/c2nc3ccc([N+](=O)[O-])cc3s2)ccc1OCC(=O)O | n | n | n | -6.7 | n | n | -69% | n | -20% | n | n | n
C=CCNc1nc(C)c(CNc2c(C)cc(C)cc2C)nc1C#N | n | n | n | n | n | n | x | x | x | x | x | x
CCC(C(=O)NCCN1CCOCC1)n1nc(C)n2c(cc3sccc32)c1=O (configuration not stated) | n | n | n | n | n | n | x | x | x | x | x | x
O=C1NC2=C(C(=O)CCC2)C(c2ccc([N+](=O)[O-])cc2)N1 (configuration not stated) | n | n | n | n | n | n | x | x | x | x | x | x
O=C1NC(=Nc2ccccc2Cl)S/C1=C\c1cccc([N+](=O)[O-])c1O | n | n | n | -6.02 | n | n | n | n | -11.5% | 65.0% | n | n
C=CCOC(=O)C1=C[C@@H](c2ccc(C(F)(F)F)cc2)[C@H](CCCO)[C@@H](OCC)O1 | n | n | n | n | n | n | x | x | x | x | x | x
Cn1c2ccc(F)cc2c2nnc(SCCN3CCCCC3)nc21 | n | n | n | -7.4 | n | n | x | x | x | x | n | n | TRPC4 sel inh 2=76%;TRPC4 spec=-13%;HEK293 MPD ctr 2-1=16%;HEK293 MPD ctr-1=-204%
COc1ccc(Cc2nc3ccc(C(=O)N(C)CCc4cnn(C)c4)cc3o2)cc1OC | n | n | n | n | n | n | x | x | x | x | x | x
COc1ccc(OC)c(NC(=O)CC2C(=O)NCCN2C(=O)Nc2cccc(Cl)c2)c1 (configuration not stated) | n | n | n | -5.9 | n | n | n | n | -14% | 29% | n | n
Cc1cccc2sc(N(CCCN(C)C)C(=O)c3ccco3)nc12 | n | n | n | -6.78 | n | n | x | x | x | x | 99.4% | n | TRPC4 sel inh 2=24.0%;TRPC4 spec=-19.4%;HEK293 MPD ctr 2-1=9.0%;HEK293 MPD ctr-1=n
SMILES | TRPC4 act | TRPC6 act | DNA FID counter | TRPC6 inhibitor | TRPC4 block | TRPC4 PAM | HEK293 MPD ctr-2 | HEK293 MPD ctr 2-2 | TRPC4/MOR mod | TRPC4/MOR inh 2 | TRPC6 block conf | TRPC6 act conf | others
Cn1c(SCC(=O)N2CCOCC2)nc2sc3c(c2c1=O)CCCC3 | n | n | n | -8.8 | n | n | x | x | x | x | n | n | TRPC4 sel inh 2=n;TRPC4 spec=n;HEK293 MPD ctr 2-1=n;HEK293 MPD ctr-1=n
O=C1CC2(CCN(C(=O)c3cccc([N+](=O)[O-])c3)CC2)Oc2ccccc21 | n | n | x | n | n | n | x | x | x | x | x | x
NC1C2CN(c3nc4c(cc3F)c(=O)c(C(=O)O)cn4-c3ccc(F)cc3F)CC12 (configuration not stated) | n | n | n | -5.6 | n | n | -274% | n | -46% | n | n | n
C(=N\n1cnnc1)/c1ccc2ncccc2c1 | n | n | n | -7.74 | n | n | -280.0% | n | -37.0% | 50.5% | n | n
COc1ccc(N2CCN(C(=O)CNC(=O)c3ccco3)CC2)cc1 | n | n | n | n | n | n | x | x | x | x | x | x
O=C1CN(C(=O)/C=C/c2ccc(Cl)cc2)c2ccccc2N1 | n | n | n | n | n | n | x | x | x | x | x | x
Cc1cccc(NC(=S)NNC(=O)c2cccc([N+](=O)[O-])c2)c1 | n | n | n | n | n | n | x | x | x | x | x | x
